Laboratory results published in ChEMBL document CHEMBL1132987, “Phosphorylated morpholine acetal human neurokinin-1 receptor antagonists as water-soluble prodrugs” (J Med Chem, 2000).

Assays:
Mustela putorius furo [1] = experiment: (§1) Dose-dependent reduction in cisplatin-induced vomiting in ferrets at 0.1 mg/kg iv dose; assay type: functional
Cavia porcellus [2] = experiment: Dose (ID50) for inhibition of SP-mediated vascular leakage was determined after intravenous administration followed by resiniferatoxin (RTX) challenge 24 hour before; assay type: functional; conditions: read-out: ID50 (the source's name)
Mustela putorius furo [3] = experiment: (§2) Dose-dependent reduction in cisplatin-induced vomiting in ferrets at 0.3 mg/kg iv dose; assay type: functional
[4] = Area under curve was determined after intravenous administration of compound as Bis(N-methyl-D-glucamine) salt in rat at a dose 1 mg/kg; assay type: ADME, organism-based; set-up: dose 1 mg/kg, route intravenous; conditions: in vivo
Method in brief: (§3)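 The phosphate prodrug, as its bis(N-methyl-D-glucamine) salt, was dosed intravenously to rats (1, 8, 25 mg/kg) and dogs (0.5, 2, 32 mg/kg). The reported AUC is of the released parent antagonist in plasma, given as an average. Plasma prodrug and parent were followed by HPLC-MS/MS.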

Cavia porcellus [5] = experiment: Dose (ID50) for inhibition of SP-mediated vascular leakage was determined after oral administration followed by resiniferatoxin (RTX) challenge 1 hour; assay type: functional; conditions: read-out: ID50 (the source's name)
Method in brief: (§4)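 Guinea pigs received the compound orally or intravenously at either 1 h or 24 h before a systemic resiniferatoxin challenge, each line matching its own route and interval. The challenge induces SP-mediated systemic vascular leakage. ID50 (mg/kg) was derived from dose-response data using 2-11 animals per data point.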

Cavia porcellus [6] = experiment: Dose (ID50) for inhibition of SP-mediated vascular leakage was determined after intravenous administration followed by resiniferatoxin (RTX) challenge 1 hour before; assay type: functional; conditions: read-out: ID50 (the source's name); method in brief: as §4
[7] = Area under curve (AUC) was determined after intravenous administration in rat at a dose of 2 mg/kg; assay type: ADME, organism-based; set-up: dose 2 mg/kg, route intravenous; conditions: in vivo
Method in brief: (§5)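 The parent antagonist was given intravenously to rats (0.2, 2 and 5 mg/kg) or dogs. AUC of the parent was taken from plasma concentration–time data, and values are averages. Plasma levels were measured by HPLC-MS/MS.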

[8] = Area under curve (AUC) was determined after intravenous administration in dog at a dose of 0.5 mg/kg; assay type: ADME, organism-based, Canis lupus familiaris; set-up: dose 0.5 mg/kg, route intravenous; conditions: in vivo; method in brief: as §5
[9] = Area under curve (AUC) was determined after intravenous administration of compound as Bis(N-methyl-D-glucamine) salt in rat at a dose 25 mg/Kg; assay type: ADME, organism-based; conditions: in vivo; method in brief: as §3
[10] = Area under curve (AUC) was determined after intravenous administration of compound as Bis(N-methyl-D-glucamine) salt in dog at a dose of 2 mg/Kg; assay type: ADME, organism-based, Canis lupus familiaris; conditions: in vivo; method in brief: as §3
Mustela putorius furo [11] = experiment: inhibitory dose was determined after intravenous administration of the compound.; assay type: functional
Mustela putorius furo [12] = experiment: (§6) Dose dependent reduction in cisplatin-induced retching in ferrets at 0.1 mg/kg iv dose; assay type: functional
[13] = Area under curve (AUC) was determined after intravenous administration in rat at a dose of 5 mg/kg; assay type: ADME, organism-based; set-up: dose 5 mg/kg, route intravenous; conditions: in vivo; method in brief: as §5
Mustela putorius furo [14] = experiment: (§7) Dose dependent reduction in cisplatin-induced retching in ferrets at 0.3 mg/kg iv dose; assay type: functional
[15] = Area under curve (AUC) was determined after intravenous administration in dog at a dose of 2 mg/kg; assay type: ADME, organism-based, Canis lupus familiaris; set-up: dose 2 mg/kg, route intravenous; conditions: in vivo; method in brief: as §5
Mustela putorius furo [16] = experiment: (§8) Dose-dependent reduction in cisplatin-induced vomiting in ferrets at 1.0 mg/kg iv dose; assay type: functional
[17] = Area under curve was determined after intravenous administration of compound as Bis(N-methyl-D-glucamine) salt in rat at a dose 8 mg/kg; assay type: ADME, organism-based; set-up: dose 8 mg/kg, route intravenous; conditions: in vivo; method in brief: as §3
Mustela putorius furo [18] = experiment: (§9) Dose dependent reduction in cisplatin-induced retching in ferrets at 1.0 mg/kg iv dose; assay type: functional
[19] = Area under curve (AUC) was determined after intravenous administration of compound as Bis(N-methyl-D-glucamine) salt in dog at a dose of 0.5 mg/Kg; assay type: ADME, organism-based, Canis lupus familiaris; conditions: in vivo; method in brief: as §3
[20] = Area under curve (AUC) was determined after intravenous administration of compound as Bis(N-methyl-D-glucamine) salt in dog at a dose of 32 mg/Kg; assay type: ADME, organism-based, Canis lupus familiaris; conditions: in vivo; method in brief: as §3
Cavia porcellus [21] = experiment: Inhibitory dose (ID50) was determined after oral administration followed by resiniferatoxin (RTX) challenge 1 hour; assay type: functional; conditions: read-out: ID50 (the source's name); method in brief: as §4
Mustela putorius furo [22] = experiment: as §6; assay type: functional; remark: listed apart in the source
Method in brief: (§10)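 Ferrets were pretreated intravenously at 0.1, 0.3 or 1.0 mg/kg, then given cisplatin at 10 mg/kg iv. Retches and vomits were counted over a 4 h observation period and reported as mean counts, with n = 4 per group. Vehicle-pretreated controls (n = 4-6) were run alongside.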

Mustela putorius furo [23] = experiment: as §1; assay type: functional; method in brief: as §10; remark: listed apart in the source
Mustela putorius furo [24] = experiment: as §9; assay type: functional; method in brief: as §10; remark: listed apart in the source
Mustela putorius furo [25] = experiment: as §2; assay type: functional; method in brief: as §10; remark: listed apart in the source
Mustela putorius furo [26] = experiment: as §8; assay type: functional; method in brief: as §10; remark: listed apart in the source
Mustela putorius furo [27] = experiment: as §7; assay type: functional; method in brief: as §10; remark: listed apart in the source
Cavia porcellus [28] = experiment: Inhibitory dose (ID50) was determined after oral administration followed by resiniferatoxin (RTX) challenge 24 hour before; assay type: functional; conditions: read-out: ID50 (the source's name); method in brief: as §4
Cavia porcellus [29] = experiment: Inhibitory dose (ID50) was determined after intravenous administration followed by resiniferatoxin (RTX) challenge 1 hour before; assay type: functional; conditions: read-out: ID50 (the source's name); method in brief: as §4

C[C@@H](O[C@H]1OCCN(Cc2n[nH]c(=O)[nH]2)[C@H]1c1ccc(F)cc1)c1cc(C(F)(F)F)cc(C(F)(F)F)c1 [APREPITANT]
Incidence_count (Mustela putorius furo [1]): 13
ED50 (Cavia porcellus [2]): 0.5 mg/kg
Incidence_count (Mustela putorius furo [3]): 1
AUC [4]: 570 ng·h/mL
ED50 (Cavia porcellus [5]): 0.012 mg/kg
ED50 (Cavia porcellus [6]): 0.002 mg/kg
AUC [7]: 2700 ng·h/mL
AUC [8]: 3800 ng·h/mL
AUC [9]: 22000 ng·h/mL
AUC [10]: 8900 ng·h/mL
ID90 (Mustela putorius furo [11]): 0.3 mg/kg
Incidence_count (Mustela putorius furo [12]): 90
AUC [13]: 6400 ng·h/mL
Incidence_count (Mustela putorius furo [14]): 5
AUC [15]: 38000 ng·h/mL
Incidence_count (Mustela putorius furo [16]): 0
AUC [17]: 6300 ng·h/mL
Incidence_count (Mustela putorius furo [18]): 0
AUC [19]: 1100 ng·h/mL
AUC [20]: 370000 ng·h/mL

CNC[C@H](O)[C@@H](O)[C@H](O)[C@H](O)CO.C[C@@H](O[C@H]1OCCN(Cc2nc(O)n(P(=O)(O)O)n2)[C@H]1c1ccc(F)cc1)c1cc(C(F)(F)F)cc(C(F)(F)F)c1
ED50 (Cavia porcellus [21]): 0.016 mg/kg
Incidence_count (Mustela putorius furo [22]): 115
Incidence_count (Mustela putorius furo [23]): 16
Incidence_count (Mustela putorius furo [24]): 2
ID90 (Mustela putorius furo [11]): 0.8 mg/kg
Incidence_count (Mustela putorius furo [25]): 4
Incidence_count (Mustela putorius furo [26]): 1
Incidence_count (Mustela putorius furo [27]): 26
ED50 (Cavia porcellus [28]): 0.9 mg/kg
ED50 (Cavia porcellus [29]): 0.006 mg/kg
